Compound activity (PubChem)
NR1D1 modulator = Rev-erb alpha (human) modulation | P20393 | Rev-erbα–FITC-DNA binding, fluorescence polarization, 90 min | activity, % at 10 µM | 0.79% of 370,000 active;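 active = activity above about 14%, limit read from the data; passing the limit was not always enough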;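 also: 0% = DMSO wells with 35 nM protein and 100% = DMSO wells with 750 nM protein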
PG9 binder = small molecules binding HIV-1 gp120 antibody PG9; TR-FRET gp120-PG9 antibody binding; inhibition, % at 6.7 µM; 0.43% of 360,000 active; in the data active = inhibition above about 8.5%
VLA-4 inh = inhibition in a human VLA-4 binding assay; P13612; VLA-4 expressing cells, ligand binding flow cytometry; 0.2% of 330,000 active; inhibition, % (about 7 µM as worked out from the volumes in the protocol); in the data active = inhibition above about 50%
Target sequence (P13612 whole entry, looked up): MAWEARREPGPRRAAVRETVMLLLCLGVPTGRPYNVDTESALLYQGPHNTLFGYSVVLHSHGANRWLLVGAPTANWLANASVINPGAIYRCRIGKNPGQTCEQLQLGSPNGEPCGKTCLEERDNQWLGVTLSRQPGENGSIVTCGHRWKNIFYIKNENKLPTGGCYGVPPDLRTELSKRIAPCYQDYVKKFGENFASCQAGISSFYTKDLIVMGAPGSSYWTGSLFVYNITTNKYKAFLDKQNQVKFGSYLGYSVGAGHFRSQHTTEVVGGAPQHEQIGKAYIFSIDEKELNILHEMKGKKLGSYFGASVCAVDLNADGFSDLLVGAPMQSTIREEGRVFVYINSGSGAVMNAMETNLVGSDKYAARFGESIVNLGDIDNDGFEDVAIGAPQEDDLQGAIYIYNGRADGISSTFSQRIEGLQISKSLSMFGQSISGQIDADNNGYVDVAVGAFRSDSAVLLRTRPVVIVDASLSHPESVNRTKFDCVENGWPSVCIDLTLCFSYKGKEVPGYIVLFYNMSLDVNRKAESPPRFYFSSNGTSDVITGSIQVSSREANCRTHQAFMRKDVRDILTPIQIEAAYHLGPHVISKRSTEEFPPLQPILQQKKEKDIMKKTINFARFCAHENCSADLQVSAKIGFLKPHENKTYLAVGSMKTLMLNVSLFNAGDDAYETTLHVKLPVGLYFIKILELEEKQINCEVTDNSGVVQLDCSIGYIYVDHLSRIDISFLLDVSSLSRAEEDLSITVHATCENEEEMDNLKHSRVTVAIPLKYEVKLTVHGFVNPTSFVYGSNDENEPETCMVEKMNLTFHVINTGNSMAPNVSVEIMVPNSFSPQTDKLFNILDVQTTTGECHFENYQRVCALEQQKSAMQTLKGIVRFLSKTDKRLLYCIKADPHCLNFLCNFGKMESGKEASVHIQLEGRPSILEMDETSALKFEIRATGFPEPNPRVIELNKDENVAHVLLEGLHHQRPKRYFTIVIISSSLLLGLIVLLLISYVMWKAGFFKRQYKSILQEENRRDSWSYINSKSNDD
NR2E3 ag-1 = activates human NR2E3 receptor | CHO-S Gal4-NCOR/VP16-NR2E3 two-hybrid, luciferase | Q9Y5X4 | AID 602229 | 0.35% of 360,000 active | inhibition of corepressor binding, % at 3.98 µM;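 active = inhibition above the mean of all tested compounds plus 3 SD, cut at about 70% in these data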;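 also: 0% = DMSO with NR2E3 transfected cells and 100% = cells lacking NR2E3 construct; higher means lower luciferase signal from less NR2E3 corepressor binding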
NR2E3 ag-2 = NR2E3 (human) agonism; Q9Y5X4; GST-NR2E3/biotin-RetCOR TR-FRET, 1536-well; inhibition of corepressor binding, % at 4.78 µM; 0.12% of 320,000 active;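 active = percent inhibition above the cutoff of mean plus 3 SD of all tested compounds, set per screening campaign, cut at about 20% in these data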;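 also: 0% = DMSO wells and 100% = biotin wells as full block of FRET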
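system = GST-tagged NR2E3 plus biotinylated RetCOR corepressor | input = 1.35 nM GST-NR2E3 | also added = 7 nM biotin-RetCOR | schedule = 5 h incubation at 4 °C | measured by = TR-FRET with europium anti-GST and streptavidin-D2, 340 nm excitation | read-out = percent loss of FRET ratio relative to control wells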
PG9 bind confirm = confirmation of small molecules binding HIV-1 gp120 antibody PG9; inhibition, % at 6.7 µM; TR-FRET PG9 antibody binding, biochemical; 90% of 1,500 active; shares compounds with PG9 binder; in the data active = inhibition above about 9%
PGV04 Ab binding = binds control antibody PGV04 in PG9 binder counter-screen; shares compounds with PG9 binder; TR-FRET PGV04 antibody-gp120 binding, biochemical; inhibition, % at 6.7 µM; 95% of 1,500 active; AID 651604; in the data active = inhibition above about 9.5%
Rev-erbA confirm = confirmation of modulators of human Rev-erb alpha DNA binding; Rev-erb alpha FITC-DNA binding, fluorescence polarization, 90 min; activation, % at 25 µM; shares compounds with NR1D1 modulator; 61% of 3,000 active;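 active = activation at or above a set limit, or at least 3 SD above the negative control mean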;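 also: 0% = 35 nM protein with DMSO and 100% = 750 nM protein high control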
RORg DNA counter = RORgamma DNA-binding activity, dose-response counter-screen; shares compounds with NR1D1 modulator; purified RORgamma protein-FITC-DNA binding, fluorescence polarization; IC50, µM; 8% of 910 active; AID 1259320;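 active = Compounds whose fitted half-maximal concentration for disrupting protein-DNA binding is below 10 micromolar; the record names Rev-erb in its text, so the target is in doubt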
Active calls of the source: *. The list is not random: actives were taken first. Their share in the collection is about 1.6%.

`CC1CN(S(=O)(=O)c2ccc(C(=O)Nc3nc(-c4cc5ccccc5o4)cs3)cc2)CC(C)O1` (stereo not drawn) gave NR1D1 modulator 64*, PG9 binder 63*, VLA-4 inh -7, NR2E3 ag-1 -4, NR2E3 ag-2 -1, PG9 bind confirm 71*, PGV04 Ab binding 79* and Rev-erbA confirm 12.
O=c1[nH]c2cc(O)ccc2c2ccccc12 was read as NR1D1 modulator -3, PG9 binder 37*, NR2E3 ag-1 -10, PG9 bind confirm 38* and PGV04 Ab binding 47*.
For O=C(Nc1ccc(Cl)c(Cl)c1)N1CCSCC1 the results were NR1D1 modulator 3, PG9 binder -2, VLA-4 inh 3, NR2E3 ag-1 -41 and NR2E3 ag-2 -2.
`O=C([C@@H]1C[C@H]1c1ccccc1)N1CC[C@H]2[C@H](CCCN2Cc2ccccc2)C1` gave NR1D1 modulator 11.
For Cc1cc(NC(=O)CSc2nc3ccsc3c(=O)n2CCCCC(=O)O)no1 the results were NR1D1 modulator 1, PG9 binder 1, VLA-4 inh -17, NR2E3 ag-1 20 and NR2E3 ag-2 4.
For COc1ccc(-n2nc(C(=O)NCC(=O)NCc3ccc(F)cc3)c3ccccc3c2=O)cc1OC the results were NR1D1 modulator 54*, PG9 binder 28*, VLA-4 inh -7, NR2E3 ag-1 -3, NR2E3 ag-2 -294, PG9 bind confirm 34*, PGV04 Ab binding 49*, Rev-erbA confirm 39* and RORg DNA counter >40.
For Cc1ccc(-c2nnc(NCc3nc4ccccc4[nH]3)c3ccccc23)cc1S(=O)(=O)N(C)C the results were NR1D1 modulator 76*, PG9 binder 11*, VLA-4 inh -1, NR2E3 ag-1 13, NR2E3 ag-2 -1, PG9 bind confirm 21*, PGV04 Ab binding 34*, Rev-erbA confirm 53* and RORg DNA counter >40.
For CCOC(=O)N1CCC(NC(=O)c2ccc3c(c2)sc2nc(-c4ccccc4)cn23)CC1 the results were NR1D1 modulator 63*, PG9 binder 21*, VLA-4 inh -8, NR2E3 ag-1 -38, NR2E3 ag-2 -2, PG9 bind confirm 21*, PGV04 Ab binding 38* and Rev-erbA confirm 41*.
`COc1ccc(/C(O)=C2/C(=O)C(=O)N(CCCN(C)C)C2c2cccc(Cl)c2)cc1OC` (stereo not drawn) gave NR1D1 modulator -3, PG9 binder 47*, VLA-4 inh 16, NR2E3 ag-1 -23, NR2E3 ag-2 0, PG9 bind confirm 17* and PGV04 Ab binding 22*.
For CCOc1ccc(C(=O)OCC(=O)Nc2cc(C)on2)cc1OCC the results were NR1D1 modulator 58*, PG9 binder 22*, VLA-4 inh -6, NR2E3 ag-1 24, NR2E3 ag-2 3, PG9 bind confirm 4, PGV04 Ab binding 16* and Rev-erbA confirm 31*.
Cc1ccccc1NC(=O)COC(=O)c1ccc2c(c1)OCCO2 was read as NR1D1 modulator 1, PG9 binder 0 and NR2E3 ag-1 -12.
O=C(NCCc1ccccc1)c1ccc2c(c1)S(=O)(=O)c1ccccc1C2=O was read as NR1D1 modulator 1, PG9 binder -2, VLA-4 inh -13, NR2E3 ag-1 3 and NR2E3 ag-2 -3.
Screening N#Cc1ccsc1NC(=O)COC(=O)c1cc(Br)ccc1O returned NR1D1 modulator 48*, PG9 binder 34*, VLA-4 inh -1, NR2E3 ag-1 -49, NR2E3 ag-2 9, PG9 bind confirm 38*, PGV04 Ab binding 60*, Rev-erbA confirm 32* and RORg DNA counter >40.
`Cn1c2ccccc2c(=O)c2c(=O)n(Cc3ccccc3)c(-c3ccc(F)cc3)nc21` gave NR1D1 modulator 28*, PG9 binder 21*, VLA-4 inh -3, NR2E3 ag-1 -4, NR2E3 ag-2 -2, PG9 bind confirm 28*, PGV04 Ab binding 39* and Rev-erbA confirm 30*.
For COC(=O)c1c(-c2ccccc2)csc1NC(=O)c1ccco1 the results were NR1D1 modulator 19*, PG9 binder 17*, VLA-4 inh 42, NR2E3 ag-1 -85, NR2E3 ag-2 1, PG9 bind confirm 9.8*, PGV04 Ab binding 14* and Rev-erbA confirm 15.
Screening N#Cc1c(N)nc2c3c(sc(=N)c2c1N)NC(=O)CC3c1ccccc1 (stereo not drawn) returned NR1D1 modulator 29*, PG9 binder 57*, VLA-4 inh -23, NR2E3 ag-1 -13, NR2E3 ag-2 8, PG9 bind confirm 55*, PGV04 Ab binding 71*, Rev-erbA confirm 41* and RORg DNA counter >40.
Screening COC(=O)[C@]12C[C@H](CC(=O)NCc3cccc4ccccc34)C(=O)N(CCC3=CCCCC3)C1=C[C@H](C(C)C)O[C@@H]2C1CC1 returned NR1D1 modulator -1.
For Cc1ccc(C(=O)NNC(=S)NC(=O)c2ccccc2)cc1 the results were NR1D1 modulator 4, PG9 binder -2, VLA-4 inh -10, NR2E3 ag-1 23 and NR2E3 ag-2 6.
Screening O=C(CCN1C(=O)c2cccc3cccc(c23)C1=O)Nc1ccon1 returned NR1D1 modulator 43*, PG9 binder 12*, VLA-4 inh -10, NR2E3 ag-1 1, NR2E3 ag-2 1, PG9 bind confirm 17*, PGV04 Ab binding 36* and Rev-erbA confirm 30*.
Cc1ccc2nc(-c3ccc(NC(=O)CSc4nnc(-c5cc(C)[nH]n5)n4N)cc3)sc2c1 was read as NR1D1 modulator -3.
`Cc1cc(C2CC(=O)Nc3ccccc3S2)c(C)s1` (stereo not drawn) gave NR1D1 modulator -3, PG9 binder 1, VLA-4 inh 2, NR2E3 ag-1 -3 and NR2E3 ag-2 -1.
CC(CC(=O)Nc1ccc2c(c1)c(=O)n(C)n2-c1ccc2ccccc2c1)C(F)(F)F (stereo not drawn) was read as NR1D1 modulator 20*, PG9 binder 24*, NR2E3 ag-1 -33, PG9 bind confirm 17*, PGV04 Ab binding 24* and Rev-erbA confirm 22*.
`CC(C)(C)NC(=O)C(=O)N/N=C/c1ccc(Br)cc1` gave NR1D1 modulator 0, PG9 binder -1, VLA-4 inh -1, NR2E3 ag-1 1 and NR2E3 ag-2 -2.
Screening O=C(NC1CCCCN(Cc2ccc(OC(F)(F)F)cc2)C1=O)c1ccc2ccccc2c1 (stereo not drawn) returned NR1D1 modulator -3.
